Measurements taken from ChEMBL document CHEMBL1156500, “Characterization of the metabolic activation of hepatitis C virus nucleoside inhibitor beta-D-2'-Deoxy-2'-fluoro-2'-C-methylcytidine (PSI-6130) and identification of a novel active 5'-triphosphate species” (J Biol Chem, 2007).

Experiments:
Hepatocyte [1] = experiment: Drug uptake in human hepatocyte at 25 uM after 24 hrs assessed as 4-amino-1-((2R,3R,4R,5R)-3-fluoro-4-hydroxy-5-(hydroxymethyl)-3-methyl-tetrahydrofuran-2-yl)pyrimidin-2(1H)-one di phosphate level per 10^6 cells; assay type: ADME, cell-based; details: hepatocytes
Outline: (§1)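 Primary human hepatocytes from 3 donors were plated on collagen and recovered for ≥18 h. They were exposed for 24 h, in duplicate, to 0–250 μM drug: 3H-labelled material diluted with unlabelled compound. Total intracellular radioactivity and individual phosphates were measured in methanol extracts by SAX HPLC with radiometric detection. Results are pmol/10^6 cells, mean ± S.D.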

Hepatocyte [2] = experiment: Drug uptake in human hepatocyte at 2 uM after 24 hrs assessed as 1-((2R,3R,4R,5R)-3-fluoro-4-hydroxy-5-(hydroxymethyl)-3-methyl-tetrahydrofuran-2-yl)pyrimidine-2,4(1H,3H)-dione tri phosphate level per 10^6 cells; assay type: ADME, cell-based; details: hepatocytes; outline: as §1
Hepatocyte [3] = experiment: Drug uptake in human hepatocyte at 2 uM after 72 hrs assessed per 10^6 cells; assay type: ADME, cell-based; details: hepatocytes
Outline: (§2)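 Primary human hepatocytes from 4 donors were plated at 1.5 million cells/well on collagen and recovered for ≥18 h. They were dosed with 3H-labelled drug at 2 μM (10 μCi/ml) for 1–72 h, in duplicate, at 37°C. Cold 60% methanol extracts were run on SAX ion-exchange HPLC with radiometric detection and compared with reference standards. Results are pmol/10^6 cells, mean ± S.D.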

Hepatocyte [4] = experiment: Drug uptake in human hepatocyte at 250 uM after 24 hrs assessed as 4-amino-1-((2R,3R,4R,5R)-3-fluoro-4-hydroxy-5-(hydroxymethyl)-3-methyl-tetrahydrofuran-2-yl)pyrimidin-2(1H)-one di phosphate level per 10^6 cells; assay type: ADME, cell-based; details: hepatocytes; outline: as §1
Hepatocyte [5] = experiment: Drug uptake in human hepatocyte at 10 uM after 24 hrs assessed per 10^6 cells; assay type: ADME, cell-based; details: hepatocytes; outline: as §1
Hepatitis C virus = experiment: Antiviral activity against HCV 1b Con1 in 2209-23 cells after 72 hrs by luciferase based replicon assay; assay type: functional, organism-based, Hepacivirus hominis; details: genotype 1b Con 1, 2209-23, 72 h
Outline: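 Huh7-derived 2209-23 cells carrying a bicistronic genotype 1b Con1 subgenomic HCV replicon with a Renilla luciferase reporter of RNA replication. Cells were exposed to compound for 72 h, and dose-dependent reduction of luciferase activity was measured to give IC50.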

Hepatocyte [6] = experiment: Drug uptake in human hepatocyte at 10 uM after 24 hrs assessed as 4-amino-1-((2R,3R,4R,5R)-3-fluoro-4-hydroxy-5-(hydroxymethyl)-3-methyl-tetrahydrofuran-2-yl)pyrimidin-2(1H)-one tri phosphate level per 10^6 cells; assay type: ADME, cell-based; details: hepatocytes; outline: as §1
Hepatocyte [7] = experiment: Drug uptake in human hepatocyte at 2 uM after 6 hrs assessed per 10^6 cells; assay type: ADME, cell-based; details: hepatocytes; outline: as §2
Hepatocyte [8] = experiment: Drug uptake in human hepatocyte at 25 uM after 24 hrs assessed as 4-amino-1-((2R,3R,4R,5R)-3-fluoro-4-hydroxy-5-(hydroxymethyl)-3-methyl-tetrahydrofuran-2-yl)pyrimidin-2(1H)-one tri phosphate level per 10^6 cells; assay type: ADME, cell-based; details: hepatocytes; outline: as §1
Hepatocyte [9] = experiment: Drug uptake in human hepatocyte at 2 uM after 24 hrs assessed as 1-((2R,3R,4R,5R)-3-fluoro-4-hydroxy-5-(hydroxymethyl)-3-methyl-tetrahydrofuran-2-yl)[…] tri phosphate level per 10^6 cells; assay type: ADME, cell-based; details: hepatocytes; outline: as §2
Hepatocyte [10] = experiment: Drug uptake in human hepatocyte at 2 uM after 6 hrs assessed as 1-((2R,3R,4R,5R)-3-fluoro-4-hydroxy-5-(hydroxymethyl)-3-methyl-tetrahydrofuran-2-yl)pyrimitrine-2,4(1H,3H)-trione tri phosphate level per 10^6 cells; assay type: ADME, cell-based; details: hepatocytes; outline: as §2
Hepatocyte [11] = experiment: (§3) Drug uptake in human hepatocyte at 2 uM after 24 hrs assessed per 10^6 cells; assay type: ADME, cell-based; details: hepatocytes
Hepatocyte [12] = experiment: Drug uptake in human hepatocyte at 100 uM after 24 hrs assessed as 1-((2R,3R,4R,5R)-3-fluoro-4-hydroxy-5-(hydroxymethyl)-3-methyl-tetrahydrofuran-2-yl)pyrimidine-2,4(1H,3H)-dione di phosphate level per 10^6 cells; assay type: ADME, cell-based; details: hepatocytes; outline: as §1
Hepatocyte [13] = experiment: Drug uptake in human hepatocyte at 2 uM after 48 hrs assessed per 10^6 cells; assay type: ADME, cell-based; details: hepatocytes; outline: as §2
Hepatocyte [14] = experiment: Drug uptake in human hepatocyte at 2 uM after 24 hrs assessed as 4-amino-1-((2R,3R,4R,5R)-3-fluoro-4-hydroxy-5-(hydroxymethyl)-3-methyl-tetrahydrofuran-2-yl)pyrimidin-2(1H)-one di phosphate level per 10^6 cells; assay type: ADME, cell-based; details: hepatocytes; outline: as §1
Hepatocyte [15] = experiment: Drug uptake in human hepatocyte at 50 uM after 24 hrs assessed as 4-amino-1-((2R,3R,4R,5R)-3-fluoro-4-hydroxy-5-(hydroxymethyl)-3-methyl-tetrahydrofuran-2-yl)pyrimidin-2(1H)-one di phosphate level per 10^6 cells; assay type: ADME, cell-based; details: hepatocytes; outline: as §1
Hepatocyte [16] = experiment: as §3; assay type: ADME, cell-based; details: hepatocytes; remark: listed apart in the source
Hepatocyte [17] = experiment: Drug uptake in human hepatocyte at 2 uM after 16 hrs assessed as 1-((2R,3R,4R,5R)-3-fluoro-4-hydroxy-5-(hydroxymethyl)-3-methyl-tetrahydrofuran-2-yl)pyrimitrine-2,4(1H,3H)-trione tri phosphate level per 10^6 cells; assay type: ADME, cell-based; details: hepatocytes; outline: as §2
Hepatocyte [18] = experiment: Drug uptake in human hepatocyte at 250 uM after 24 hrs assessed as 1-((2R,3R,4R,5R)-3-fluoro-4-hydroxy-5-(hydroxymethyl)-3-methyl-tetrahydrofuran-2-yl)pyrimidine-2,4(1H,3H)-dione di phosphate level per 10^6 cells; assay type: ADME, cell-based; details: hepatocytes; outline: as §1
Hepatocyte [19] = experiment: Drug uptake in human hepatocyte at 100 uM after 24 hrs assessed as 4-amino-1-((2R,3R,4R,5R)-3-fluoro-4-hydroxy-5-(hydroxymethyl)-3-methyl-tetrahydrofuran-2-yl)pyrimidin-2(1H)-one di phosphate level per 10^6 cells; assay type: ADME, cell-based; details: hepatocytes; outline: as §1
Hepatocyte [20] = experiment: Drug uptake in human hepatocyte at 2 uM after 24 hrs assessed as 4-amino-1-((2R,3R,4R,5R)-3-fluoro-4-hydroxy-5-(hydroxymethyl)-3-methyl-tetrahydrofuran-2-yl)pyrimidin-2(1H)-one tri phosphate level per 10^6 cells; assay type: ADME, cell-based; details: hepatocytes; outline: as §1
Hepatocyte [21] = experiment: Drug uptake in human hepatocyte at 100 uM after 24 hrs assessed per 10^6 cells; assay type: ADME, cell-based; details: hepatocytes; outline: as §1
Hepatocyte [22] = experiment: Drug uptake in human hepatocyte at 2 uM after 1 hr assessed per 10^6 cells; assay type: ADME, cell-based; details: hepatocytes; outline: as §2
Hepatocyte [23] = experiment: Drug uptake in human hepatocyte at 25 uM after 24 hrs assessed as 1-((2R,3R,4R,5R)-3-fluoro-4-hydroxy-5-(hydroxymethyl)-3-methyl-tetrahydrofuran-2-yl)pyrimidine-2,4(1H,3H)-dione di phosphate level per 10^6 cells; assay type: ADME, cell-based; details: hepatocytes; outline: as §1

Drug uptake (Hepatocyte [1]): 3.4 pmol
Drug uptake (Hepatocyte [2]): 2.4 pmol
Drug uptake (Hepatocyte [3]): 34.6 pmol
Drug uptake (Hepatocyte [4]): 19.6 pmol
Drug uptake (Hepatocyte [5]): 165.5 pmol
IC50 (Hepatitis C virus): 600 nM
Drug uptake (Hepatocyte [6]): 5.6 pmol
Drug uptake (Hepatocyte [7]): 32.9 pmol
Drug uptake (Hepatocyte [8]): 11.3 pmol
Drug uptake (Hepatocyte [9]): 1.3 pmol
Drug uptake (Hepatocyte [10]): 0.3 pmol
Drug uptake (Hepatocyte [11]): 36.4 pmol
Drug uptake (Hepatocyte [12]): 34.7 pmol
Drug uptake (Hepatocyte [13]): 31.9 pmol
Drug uptake (Hepatocyte [14]): 0.3 pmol
Drug uptake (Hepatocyte [15]): 8.2 pmol
Drug uptake (Hepatocyte [16]): 34.5 pmol
Drug uptake (Hepatocyte [17]): 0.6 pmol
Drug uptake (Hepatocyte [18]): 40.9 pmol
Drug uptake (Hepatocyte [19]): 13.4 pmol
Drug uptake (Hepatocyte [20]): 1.4 pmol
Drug uptake (Hepatocyte [21]): 1529.9 pmol
Drug uptake (Hepatocyte [22]): 30.4 pmol
Drug uptake (Hepatocyte [23]): 9.5 pmol
SMILES: C[C@@]1(F)[C@H](O)[C@@H](CO)O[C@H]1n1ccc(N)nc1=O
